# Measured values from ChEMBL document CHEMBL4325914, “Design and Evaluation of Potent EGFR Inhibitors through the Incorporation of Macrocyclic Polyamine Moieties into the 4-Anilinoquinazoline Scaffold” (J Med Chem, 2018).
# The source made the active and inactive calls. No cut-off for these calls is given here.
# Columns and labels:
# A-431 = assay: cells; format: functional, cell-based; settings: Homo sapiens, A-431, 72 h;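 note: antiproliferative activity measured with an MTT assay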
# A549 [1] = assay: cells; format: functional, cell-based; settings: Homo sapiens, A549, 72 h
# A549 [2] = assay: Cytotoxicity against human A549 cells assessed as reduction in intracellular ATP levels at 8 uM after 24 hrs by luciferase-luciferin based assay; format: functional, cell-based
# Summary of the method: (§1)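 A549 cells were plated at 4000 per well and allowed to settle 12 h. They were then exposed to compound or DMSO for 24 h or 72 h. Medium was removed and reconstituted luciferase-luciferin reagent added. Luminescence was read within 1 min and converted to ATP concentration from a reference plot. Each concentration was run in quadruplicate.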
# A549 [3] = assay: Induction of apoptosis in human A549 cells assessed as early apoptotic cells at 8 uM after 72 hrs by FITC-annexin V/propidium iodide-double staining based flow cytometry (reference value: 9.38%); format: functional
# A549 [4] = assay: Cytotoxicity against human A549 cells assessed as effect on intracellular ATP levels at 0 to 2 uM after 24 hrs by luciferase-luciferin based assay; format: functional, cell-based
# Summary of the method: as §1
# A549 [5] = assay: Induction of apoptosis in human A549 cells assessed as late apoptotic cells at 8 uM after 72 hrs by FITC-annexin V/propidium iodide-double staining based flow cytometry (reference value: 6.59%); format: functional
# [6] = Toxicity in human A549 cells xenografted BALB/c nude mouse assessed as effect on body weight at 30 mg/kg, ig administered every 2 days for 19 days; format: organism-based; settings: in vivo, po
# Summary of the method: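 Female six-week-old BALB/c nude mice received 2.0 × 10^6 A549 cells subcutaneously. Dosing began at mean tumor size 200-400 mm3. 21 mice were randomized to vehicle (water, 30 mL/kg) or drug (30 mg/kg), both intragastric, every 2 days for 19 days. Body weight was recorded. Tumors were caliper-measured twice weekly (V = length × width²/2) and weighed at the end.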
# [7] = target: Epidermal growth factor receptor (Homo sapiens, UniProt P00533)
# A549 [8] = assay: Cytotoxicity against human A549 cells assessed as effect on intracellular ATP levels at 6 uM after 24 hrs by luciferase-luciferin based assay; format: functional, cell-based
# Summary of the method: as §1
# in vitro = settings: mouse, L929 cells
# L929 = assay: Cytotoxicity against mouse L929 cells assessed as cell growth inhibition after 72 hrs by MTT assay; format: cell-based; settings: L929, 72 h
# A549 [9] = assay: Cytotoxicity against human A549 cells assessed as depletion of intracellular ATP levels at 8 uM after 72 hrs by luciferase-luciferin based assay; format: functional, cell-based
# Summary of the method: as §1
# [10] = target: Epidermal growth factor receptor (Homo sapiens, UniProt P00533, T790M)
# [11] = target: Receptor tyrosine-protein kinase erbB-2 (Homo sapiens, UniProt P04626); assay: Inhibition of wild type human N-terminal His-tagged HER2 cytoplasmic domain (676 to 1255 residues) expressed in baculovirus expression system after 1 hr in presence of ULight-labeled peptide substrate and ATP by LANCE ultra kinase assay
# A549 [12] = assay: animal or person; format: functional, Homo sapiens; settings: Mus musculus, A549, po, read-out: TGI
# A549 [13] = assay: Antitumor activity against human A549 cells xenografted in BALB/c nude mouse assessed as tumor necrosis at 30 mg/kg, ig administered every 2 days for 19 days by hematoxylin/eosin-staining based histological analysis; format: functional, organism-based
# A549 [14] = assay: Induction of apoptosis in human A549 cells assessed as late apoptotic cells at 1 uM after 72 hrs by FITC-annexin V/propidium iodide-double staining based flow cytometry (reference value: 6.59%); format: functional
# A549 [15] = assay: Induction of apoptosis in human A549 cells assessed as late apoptotic cells at 4 uM after 72 hrs by FITC-annexin V/propidium iodide-double staining based flow cytometry (reference value: 6.59%); format: functional
# A549 [16] = assay: Induction of apoptosis in human A549 cells after 72 hrs by FITC-annexin V/propidium iodide-double staining based flow cytometry; format: functional, cell-based
# A549 [17] = assay: Induction of apoptosis in human A549 cells assessed as early apoptotic cells at 1 uM after 72 hrs by FITC-annexin V/propidium iodide-double staining based flow cytometry (reference value: 9.38%); format: functional
# A549 [18] = assay: Induction of apoptosis in human A549 cells assessed as early apoptotic cells at 4 uM after 72 hrs by FITC-annexin V/propidium iodide-double staining based flow cytometry (reference value: 9.38%); format: functional
# A549 [19] = assay: Cytotoxicity against human A549 cells assessed as depletion of intracellular ATP levels at 2 uM after 72 hrs by luciferase-luciferin based assay; format: functional, cell-based
# Summary of the method: as §1
# Epidermal growth factor receptor (Homo sapiens, UniProt P00533), sequence (P00533 whole entry): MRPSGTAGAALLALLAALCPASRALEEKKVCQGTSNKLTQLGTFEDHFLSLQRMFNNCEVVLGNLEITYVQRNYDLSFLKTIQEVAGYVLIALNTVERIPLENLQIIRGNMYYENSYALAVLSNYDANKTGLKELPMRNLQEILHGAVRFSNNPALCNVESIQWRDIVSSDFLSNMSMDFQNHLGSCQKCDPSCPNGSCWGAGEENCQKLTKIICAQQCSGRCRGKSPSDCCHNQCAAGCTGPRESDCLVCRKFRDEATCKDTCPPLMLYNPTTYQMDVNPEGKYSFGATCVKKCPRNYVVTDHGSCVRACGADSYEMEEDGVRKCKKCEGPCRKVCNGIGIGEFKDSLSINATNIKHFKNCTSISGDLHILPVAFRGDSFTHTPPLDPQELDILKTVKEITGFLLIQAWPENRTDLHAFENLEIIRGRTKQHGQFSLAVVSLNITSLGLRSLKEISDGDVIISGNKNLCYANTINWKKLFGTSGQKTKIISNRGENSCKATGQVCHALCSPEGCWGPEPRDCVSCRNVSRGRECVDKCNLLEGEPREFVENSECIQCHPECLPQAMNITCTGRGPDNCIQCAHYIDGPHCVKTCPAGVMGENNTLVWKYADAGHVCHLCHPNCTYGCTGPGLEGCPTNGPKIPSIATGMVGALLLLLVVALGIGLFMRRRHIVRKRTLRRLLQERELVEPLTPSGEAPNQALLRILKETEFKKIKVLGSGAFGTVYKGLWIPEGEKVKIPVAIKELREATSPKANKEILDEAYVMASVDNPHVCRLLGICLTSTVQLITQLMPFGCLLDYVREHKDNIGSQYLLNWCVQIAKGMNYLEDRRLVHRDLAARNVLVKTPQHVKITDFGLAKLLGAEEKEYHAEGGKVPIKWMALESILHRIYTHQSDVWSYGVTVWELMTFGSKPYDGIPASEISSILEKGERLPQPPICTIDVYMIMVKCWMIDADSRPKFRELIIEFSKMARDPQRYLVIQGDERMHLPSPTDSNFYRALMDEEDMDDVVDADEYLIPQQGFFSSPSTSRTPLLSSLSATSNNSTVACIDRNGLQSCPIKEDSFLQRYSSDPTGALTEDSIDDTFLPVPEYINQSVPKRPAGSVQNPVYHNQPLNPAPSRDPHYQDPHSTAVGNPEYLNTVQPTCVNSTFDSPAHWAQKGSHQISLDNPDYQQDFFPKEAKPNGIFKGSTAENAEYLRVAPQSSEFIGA
# Epidermal growth factor receptor (Homo sapiens, UniProt P00533, T790M), sequence (P00533 25-1210 T790M limits assumed): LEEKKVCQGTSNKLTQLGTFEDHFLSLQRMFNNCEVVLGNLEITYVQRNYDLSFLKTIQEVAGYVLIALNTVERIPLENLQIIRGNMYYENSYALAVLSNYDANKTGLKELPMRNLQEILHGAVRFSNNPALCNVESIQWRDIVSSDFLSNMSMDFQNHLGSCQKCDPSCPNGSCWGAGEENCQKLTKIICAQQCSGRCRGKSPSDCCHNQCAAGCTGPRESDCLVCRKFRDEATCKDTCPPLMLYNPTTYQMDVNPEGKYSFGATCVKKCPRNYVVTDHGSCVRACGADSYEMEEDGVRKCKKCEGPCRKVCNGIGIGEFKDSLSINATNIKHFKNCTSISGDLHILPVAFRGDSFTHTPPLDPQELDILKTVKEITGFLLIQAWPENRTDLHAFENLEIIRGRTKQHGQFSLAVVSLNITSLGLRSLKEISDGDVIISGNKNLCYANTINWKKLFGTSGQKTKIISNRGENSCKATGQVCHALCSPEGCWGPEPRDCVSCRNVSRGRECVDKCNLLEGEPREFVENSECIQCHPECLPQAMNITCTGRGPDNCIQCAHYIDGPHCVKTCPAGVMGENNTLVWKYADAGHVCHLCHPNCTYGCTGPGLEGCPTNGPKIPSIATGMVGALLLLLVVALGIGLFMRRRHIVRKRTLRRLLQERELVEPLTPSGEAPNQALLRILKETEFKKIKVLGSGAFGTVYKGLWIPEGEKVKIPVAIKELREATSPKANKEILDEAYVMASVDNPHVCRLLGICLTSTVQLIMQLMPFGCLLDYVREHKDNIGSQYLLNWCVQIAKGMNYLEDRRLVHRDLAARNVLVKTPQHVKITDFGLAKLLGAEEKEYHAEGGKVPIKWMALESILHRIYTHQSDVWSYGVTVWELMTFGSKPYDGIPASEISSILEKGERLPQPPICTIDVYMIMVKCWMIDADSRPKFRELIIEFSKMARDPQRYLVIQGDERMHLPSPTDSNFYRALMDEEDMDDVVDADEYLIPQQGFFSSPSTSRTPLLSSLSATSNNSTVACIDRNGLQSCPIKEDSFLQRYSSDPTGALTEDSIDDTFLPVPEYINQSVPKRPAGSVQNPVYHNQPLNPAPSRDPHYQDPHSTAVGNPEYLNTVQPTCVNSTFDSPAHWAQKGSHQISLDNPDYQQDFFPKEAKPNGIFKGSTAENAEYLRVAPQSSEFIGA
# Receptor tyrosine-protein kinase erbB-2, sequence (P04626 whole entry, the tested form may be a part): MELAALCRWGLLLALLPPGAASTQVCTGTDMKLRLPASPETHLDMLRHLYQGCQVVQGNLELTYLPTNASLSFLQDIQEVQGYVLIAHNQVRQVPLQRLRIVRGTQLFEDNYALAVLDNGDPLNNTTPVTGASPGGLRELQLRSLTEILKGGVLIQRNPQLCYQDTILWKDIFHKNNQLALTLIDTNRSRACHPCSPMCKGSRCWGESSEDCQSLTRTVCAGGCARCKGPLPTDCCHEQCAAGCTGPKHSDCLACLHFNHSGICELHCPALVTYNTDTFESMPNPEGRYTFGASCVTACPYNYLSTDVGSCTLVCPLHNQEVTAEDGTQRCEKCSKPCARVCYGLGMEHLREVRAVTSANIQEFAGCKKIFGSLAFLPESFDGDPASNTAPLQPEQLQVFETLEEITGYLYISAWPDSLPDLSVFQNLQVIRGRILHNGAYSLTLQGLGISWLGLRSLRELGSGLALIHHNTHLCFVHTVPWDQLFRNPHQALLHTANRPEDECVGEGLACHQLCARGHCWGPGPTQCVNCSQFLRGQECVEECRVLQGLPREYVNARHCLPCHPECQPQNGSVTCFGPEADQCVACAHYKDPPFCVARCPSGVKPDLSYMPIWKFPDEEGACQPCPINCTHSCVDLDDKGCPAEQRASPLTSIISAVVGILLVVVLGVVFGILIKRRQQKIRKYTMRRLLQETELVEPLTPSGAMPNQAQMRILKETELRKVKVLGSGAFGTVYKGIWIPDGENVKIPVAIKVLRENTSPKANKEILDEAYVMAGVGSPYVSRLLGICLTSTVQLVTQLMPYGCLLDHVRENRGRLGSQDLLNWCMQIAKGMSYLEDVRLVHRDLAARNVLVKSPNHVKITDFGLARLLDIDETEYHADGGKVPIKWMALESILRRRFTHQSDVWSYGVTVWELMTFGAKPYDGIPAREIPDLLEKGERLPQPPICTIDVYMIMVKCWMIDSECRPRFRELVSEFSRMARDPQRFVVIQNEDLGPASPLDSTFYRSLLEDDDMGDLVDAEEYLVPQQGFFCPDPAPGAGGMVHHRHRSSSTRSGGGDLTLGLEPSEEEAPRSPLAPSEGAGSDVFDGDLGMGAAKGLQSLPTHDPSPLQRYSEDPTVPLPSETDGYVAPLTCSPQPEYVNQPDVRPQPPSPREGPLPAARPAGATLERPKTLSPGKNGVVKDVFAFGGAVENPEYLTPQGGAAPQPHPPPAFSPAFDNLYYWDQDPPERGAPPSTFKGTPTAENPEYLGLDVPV
IC50 (A-431),IC50 (A549 [1]),SMILES,further results
18.8 µM,> 50 µM,CCc1cc(Br)ccc1Nc1ncnc2cc(OC)c(OCCCN3CCNCCNCC3)cc12,
1.71 µM,5.35 µM,COc1cc2ncnc(Nc3ccc(Cl)c(C(F)(F)F)c3)c2cc1OCCCN1CCNCCNCCNCC1,
1.56 µM,37.3 µM,COc1cc2ncnc(Nc3cccc(C(F)(F)F)c3)c2cc1OCCCN1CCNCCNCC1,
1.86 µM,> 50 µM,COc1cc2ncnc(Nc3cccc(F)c3)c2cc1OCCCN1CCNCCNCCNCC1,
4.38 µM,23.8 µM,COc1cc2ncnc(Nc3ccc(Cl)cc3Cl)c2cc1OCCCN1CCNCCNCCNCC1,
2.21 µM,26.2 µM,COc1cc2ncnc(Nc3cccc(I)c3)c2cc1OCCCN1CCNCCNCC1,
12.7 µM,> 50 µM,COc1cc2ncnc(Nc3ccc(C#N)cc3F)c2cc1OCCCN1CCNCCNCC1,
1.12 µM,> 50 µM,COc1cc2ncnc(Nc3cccc(Cl)c3)c2cc1OCCCN1CCNCCNCC1,
,,COc1cc2ncnc(Nc3ccc(F)c(Cl)c3)c2cc1OCCCN1CCOCC1 [GEFITINIB],Activity (A549 [2]): Active; Activity (A549 [3]): 20.72%; Activity (A549 [4]): inactive; Activity (A549 [5]): 7.05%; Activity [6]: Non-Toxic
2.23 µM,> 50 µM,C#Cc1cccc(Nc2ncnc3cc(OC)c(OCCCN4CCNCCNCC4)cc23)c1,
1.84 µM,15.2 µM,COc1cc2ncnc(Nc3ccc(Br)cc3F)c2cc1OCCCN1CCNCCNCCNCC1,
0.561 µM,16.1 µM,COc1cc2ncnc(Nc3ccc(Br)cc3F)c2cc1OCCCN1CCNCCNCC1,IC50 [7]: 0.0282 µM
1.95 µM,15.7 µM,COc1cc2ncnc(Nc3cccc(C(F)(F)F)c3)c2cc1OCCCN1CCNCCNCCNCC1,
,3.64 µM,CS(=O)(=O)CCNCc1ccc(-c2ccc3ncnc(Nc4ccc(OCc5cccc(F)c5)c(Cl)c4)c3c2)o1 [LAPATINIB],"Activity (A549 [3]): 52.04%; Activity (A549 [8]): Active; inhibition at 72 h, 1 µM (in vitro): 35%; Activity (A549 [4]): inactive; Activity (A549 [5]): 5.73%; IC50 (L929): 2.05 µM"
1.06 µM,34.3 µM,COc1cc2ncnc(Nc3ccc(F)c(Br)c3)c2cc1OCCCN1CCNCCNCC1,
7.91 µM,> 50 µM,COc1cc2ncnc(Nc3cccc(F)c3)c2cc1OCCCN1CCNCCNCC1,
1.42 µM,27.1 µM,COc1cc2ncnc(Nc3cccc(Cl)c3)c2cc1OCCCN1CCNCCNCCNCC1,
5.65 µM,> 50 µM,CCc1cc(Br)ccc1Nc1ncnc2cc(OC)c(OCCCN3CCNCCNCCNCC3)cc12,
1.31 µM,> 50 µM,COc1cc2ncnc(Nc3ccc(F)c(Cl)c3)c2cc1OCCCN1CCNCCNCC1,IC50 [7]: 0.0083 µM
8.53 µM,> 50 µM,COc1cccc(Nc2ncnc3cc(OC)c(OCCCN4CCNCCNCC4)cc23)c1,
2.98 µM,6.23 µM,COc1cc2ncnc(Nc3ccc(Cl)c(C(F)(F)F)c3)c2cc1OCCCN1CCNCCNCC1,
1.11 µM,28.6 µM,C#Cc1cccc(Nc2ncnc3cc(OC)c(OCCCN4CCNCCNCCNCC4)cc23)c1,
2.54 µM,14.5 µM,COc1cc2ncnc(Nc3cccc(I)c3)c2cc1OCCCN1CCNCCNCCNCC1,
1.05 µM,14.7 µM,COc1cc2ncnc(Nc3cccc(Br)c3)c2cc1OCCCN1CCNCCNCCNCC1,
6.37 µM,> 50 µM,COc1cc2ncnc(Nc3ccc(C#N)cc3F)c2cc1OCCCN1CCNCCNCCNCC1,
4.08 µM,44.2 µM,COc1cc2ncnc(Nc3ccc(Cl)cc3Cl)c2cc1OCCCN1CCNCCNCC1,
3.21 µM,> 50 µM,COc1cccc(Nc2ncnc3cc(OC)c(OCCCN4CCNCCNCCNCC4)cc23)c1,
1.58 µM,11.8 µM,COc1cc2ncnc(Nc3ccc(F)c(Br)c3)c2cc1OCCCN1CCNCCNCCNCC1,
1.01 µM,20.2 µM,COc1cc2ncnc(Nc3ccc(F)c(Cl)c3)c2cc1OCCCN1CCNCCNCCNCC1,IC50 [7]: 0.0066 µM
2.32 µM,34.3 µM,COc1cc2ncnc(Nc3cccc(Br)c3)c2cc1OCCCN1CCNCCNCC1,

SMILES,IC50 (A-431),IC50 (A549 [1]),further results
COc1cc2ncnc(Nc3ccc(OCc4cccc(F)c4)c(Cl)c3)c2cc1OCCCN1CCNCCNCC1,0.442 µM,7.25 µM,Activity (A549 [9]): Active; IC50 [7]: 0.0003 µM; Activity (A549 [2]): Active; IC50 [10]: 0.0406 µM; IC50 [11]: 0.0096 µM; Activity (A549 [4]): inactive
COc1cc2ncnc(Nc3ccc(OCc4cccc(F)c4)c(Cl)c3)c2cc1OCCCN1CCNCCNCCNCC1,0.958 µM,3.4 µM,"IC50 [7]: 0.0014 µM; Activity (A549 [2]): Active; inhibition in vivo at 30 mg/kg (A549 [12]): 44.2%; Activity (A549 [3]): 81.53%; IC50 [10]: 0.0165 µM; Activity (A549 [13]): Active; Activity (A549 [14]): 11.16%; Activity (A549 [15]): 4.36%; Activity (A549 [16]): Dose-dependent effect; inhibition at 72 h, 1 µM (in vitro): 37.6%; IC50 [11]: 0.0021 µM; Activity (A549 [4]): inactive; Activity (A549 [5]): 7.94%; IC50 (L929): 2.74 µM; Activity (A549 [17]): 6.25%; Activity (A549 [18]): 54.62%; Activity (A549 [19]): Active; Activity [6]: Non-Toxic"
